High-throughput results from PubChem BioAssay.
The list is not random: actives were taken first. Their share in the collection is about 2.9%.
PfM18AAP inh: blocks P. falciparum M18 aspartyl aminopeptidase | recombinant PfM18AAP, H-Glu-NHMec fluorogenic cleavage | inhibition, % at 7.35 µM | 1.2% of 290,000 active;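 active = inhibition above the campaign mean inhibition over all tested compounds plus 3 SD, cut at about 28% in these data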;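 note: 0% = plate median of test compound wells and 100% = 2 mM ZnCl2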
UBC13 polyUb: inhibitors of human UBC13 polyubiquitin chain formation | inhibition, % at 20 µM | P61088 | AID 485273 | TR-FRET | 0.47% of 330,000 active; in the data active = inhibition above about 45%, passing the limit was not always enough
Target sequence (P61088 whole entry, looked up): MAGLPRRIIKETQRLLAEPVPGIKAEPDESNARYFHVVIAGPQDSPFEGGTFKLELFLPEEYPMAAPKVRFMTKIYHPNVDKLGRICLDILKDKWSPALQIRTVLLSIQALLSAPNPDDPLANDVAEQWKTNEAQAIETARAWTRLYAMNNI
EBNA-1 inhibitor: blocks EBNA-1 binding to DNA; 0.34% of 300,000 active; inhibition, % at 14.8 µM; EBNA-1 DNA binding, fluorescence polarization; in the data active = inhibition above about 28%
ZTA counter: ZTA (EBV) inhibition in EBNA-1 counter-screen; 0.15% of 320,000 active; P03206; ZTA-DNA binding, fluorescence polarization; inhibition, % at 11 µM; in the data active = inhibition above about 33%
Target sequence (P03206 whole entry, looked up): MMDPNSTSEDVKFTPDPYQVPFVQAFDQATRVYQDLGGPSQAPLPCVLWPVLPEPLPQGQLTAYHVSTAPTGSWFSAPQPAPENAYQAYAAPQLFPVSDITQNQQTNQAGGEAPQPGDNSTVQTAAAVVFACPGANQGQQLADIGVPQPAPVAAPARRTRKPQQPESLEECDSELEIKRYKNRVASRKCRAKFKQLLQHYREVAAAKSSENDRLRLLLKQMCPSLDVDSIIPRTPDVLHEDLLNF
PfG6PD inh: PfG6PD (Plasmodium falciparum) enzyme inhibition; PfGluPho enzyme, NADPH resazurin-diaphorase fluorescence; inhibition, % at 20 µM; 0.78% of 350,000 active; AID 504690;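 active = inhibition reaching at least a set limit at 20 µM in the primary screen, cut at about 59% in these data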;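 note: 0% = DMSO wells with substrate and 100% = DMSO wells lacking glucose-6-phosphate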
Apaf-1 inh: blocks human Apaf-1 apoptosome activity; AID 489030; inhibition, % at 20 µM; reconstituted apoptosome caspase-3 activity, DEVD-Rh110 fluorescence; 0.71% of 330,000 active; O14727; active = inhibition of at least 40% at 20 µM;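 note: plate controls were DMSO wells for no effect and DEVD-CHO caspase inhibitor wells for full effect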
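Material: reconstituted apoptosome with Apaf-1, cytochrome c, caspase-9, procaspase-3, dATP / Buffer or medium: pH 7.5 Hepes buffer with CHAPS, BSA, DTT / Also added: cytochrome c with DEVD-Rh110 / Schedule: compound with Apaf-1, dATP, procaspase-3 30 min, then 50 min reaction, room temperature / Technique: rhodamine 110 fluorescence at Ex 480/Em 540 nm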
Numbers without * were called inactive; ? = inconclusive; · = not tested or not shown; + = active, no number.

SMILES	PfM18AAP inh	UBC13 polyUb	EBNA-1 inhibitor	ZTA counter	PfG6PD inh	Apaf-1 inh
CC[N+](C)(CC)CC(O)COCC1COc2ccccc2O1 (stereo unspecified)	-10.1	8.8	8.2	-16.8	4.5	-7.9
COc1cccc(C2CC(=O)N3CN(c4ccccc4F)CSC3=C2C#N)c1 (stereo unspecified)	15.0	-16.6	-2.0	-5.5	83.2*	8.5
O=C(CCCCn1c(=O)c2ccccc2n(CC(=O)NC2CCCC2)c1=O)NC1CCCC1	-6.2	7.5	-2.2	-5.5	-2.2	0.2
C/C(=N\NC(=O)c1ccc(O)cc1)c1cccc(NC(=O)c2ccc(Cl)cc2)c1	·	-6.5	-8.0	7.9	17.8	5.8
O=C(COC(=O)CNS(=O)(=O)c1c(F)cccc1F)NC(=O)NC1CCCCC1	·	?	·	12.9	-5.7	-0.3
FC(F)(F)c1cc(-c2ccco2)nc(NCc2ccccc2)n1	2.3	1.1	1.1	5.9	13.1	17.3
O=C(c1ccc2ccccc2n1)N1CCN(S(=O)(=O)c2ccccc2)CC1	·	-0.4	·	·	0.7	-5.2
CC(/C=C1\SC(=O)N(CC(=O)Nc2ccc(O)cc2)C1=O)=C\c1ccccc1	1.9	-10.9	28.3*	7.2	14.0	6.9
CCC(=O)NNc1nc2c(C)cc(C)cc2s1	58.3*	-4.2	3.2	-16.6	19.2	-7.2
Cc1ccc(C)c(NC(=O)c2ccc3ccccc3n2)c1	-2.0	1.4	2.8	19.2	18.2	17.5
Cn1cc(CNC(=O)c2cc(COc3ccc4c(c3)CCCC4)on2)cn1	29.5*	9.3	6.0	-2.1	5.1	24.0
O=C(O)C1Nc2c(O)cccc2C2C=CCC12 (stereo unspecified)	6.2	?	42.3*	30.4	7.7	34.9
CC(C)CCN1CCN(C2CCN(c3ccccc3)CC2)CC1CCO (stereo unspecified)	3.2	3.2	5.0	14.5	0.5	-3.4
Cc1ccc2nc(N(CCCN(C)C)C(=O)CCc3ccccc3)sc2c1	-9.7	·	-0.1	13.2	13.5	·
CCOc1cccc(=O)c2c(C)n(-c3ccc(C(=O)O)cc3)c(C)c12	15.7	2.0	6.5	40.9*	-21.8	8.2
Nc1ccccc1Sc1ccc(C(=O)c2ccccc2C(=O)O)cc1[N+](=O)[O-]	30.1*	-19.9	-2.7	0.5	-13.7	-10.8
CCOc1ccccc1C1C(C#N)=C(N)Oc2cc(N)ccc21 (stereo unspecified)	28.4*	-3.7	-3.1	4.0	12.8	3.2
CC(C(=O)OCC(=O)N(C)C1(C#N)CCCCC1)N1C(=O)c2ccccc2C1=O (stereo unspecified)	·	14.4	·	-1.9	-8.4	-4.0
COc1c2c(nc3occc13)C(CC=C(C)C)(OC)C(O)CC2 (stereo unspecified)	4.7	8.9	-6.2	3.5	7.6	17.3
COc1cc(NC(=O)CN2C(=O)NC3(CCOc4ccccc43)C2=O)cc(OC)c1 (stereo unspecified)	·	19.2	·	-7.8	11.4	58.5*
CC(=O)C1=C(C)NC(SCC(=O)c2ccc(-c3ccccc3)cc2)=C(C#N)C1c1cccnc1 (stereo unspecified)	14.4	1.1	36.4*	4.2	·	1.0
Cn1nc([N+](=O)[O-])nc1N1CCN(c2ccc(F)cc2)CC1	28.3*	2.2	-1.1	-22.5	25.5	-4.6
CCOc1ccc(NC(=O)CN(C)C(=O)c2ccccc2OCc2cccc(C)c2)cc1OCC	·	15.0	·	4.4	2.8	46.1*
Cc1cccc(N2CCN(C(=O)c3ccc(Cl)c(S(=O)(=O)N4CCc5ccccc5C4)c3)CC2)c1C	0.0	-3.3	4.3	3.5	-5.4	18.9
O=C1CC(c2ccccc2)Cc2nc3ncnn3cc21 (stereo unspecified)	28.3*	1.7	0.7	7.7	4.5	-18.4
SMILES	PfM18AAP inh	UBC13 polyUb	EBNA-1 inhibitor	ZTA counter	PfG6PD inh	Apaf-1 inh
COc1ccc(OC)c(C2CC(=O)N3CN(c4ccccc4F)CSC3=C2C#N)c1 (stereo unspecified)	28.3*	-13.7	-6.4	-2.3	53.0	-0.5
Cc1ccccc1NC(=O)Cc1nnc(SCC(=O)NC2CCCCC2)n1C	7.2	-6.9	-6.1	-24.0	-6.3	9.0
CCCCN(C(=O)c1cc(-c2ccco2)nc2ccccc12)c1c(N)n(CCC)c(=O)[nH]c1=O	·	-21.6	·	-11.0	10.8	3.0
O=C(/C(=N\O)n1cncn1)c1ccc(Cl)cc1Cl	0.6	-5.0	1.6	10.5	-14.7	-3.1
Cc1ccc(C(=O)Nn2cnnc2)cc1	28.9*	7.4	-0.9	-11.6	-3.8	6.4
Oc1ccc(-c2cnns2)c(O)c1	98.7*	-21.7	0.4	0.8	43.7	-18.1
O=c1nc(N/N=C/c2ccccn2)cn[nH]1	48.8*	-4.8	9.7	-16.4	-28.6	0.9
COc1cc(F)ccc1S(=O)(=O)NCc1cccnc1	-3.0	-8.7	-0.1	8.4	-5.3	-4.1
O=C1c2cccc3cccc(c23)C(=O)N1Cc1ccccc1	-9.6	25.2	6.1	-2.0	-8.5	1.2
Cn1cccc1C1C(C#N)=C(N)OC2=C1C(=O)CCC2 (stereo unspecified)	28.1*	2.9	-10.7	-0.9	-0.9	-5.9
CCN(CC)CCNC(=O)c1cc2c(=O)n(C)c3ccccc3c2n1C	8.5	47.6*	0.1	12.1	37.8	6.7
CC1Oc2ccccc2C=C1/C=N\NC(=O)c1cccnc1 (stereo unspecified)	-1.9	2.5	6.3	1.4	-3.4	-10.4
CC(C)c1ccc(NC(=S)Nc2cccc3ccccc23)cc1	0.7	?	5.2	-7.9	18.3	84.0*
Cc1ccc(-n2nnnc2SCC(=O)c2cc(C)n(CC3CCCO3)c2C)cc1 (stereo unspecified)	·	-3.5	101.1*	-7.0	-5.0	9.3
CC1=NC(C)(C)Cc2cc(C)c(C)cc21	15.5	-10.4	-8.0	-4.8	3.4	-0.6
CN1/C(=C\C(=O)c2cccc([N+](=O)[O-])c2)Sc2ccccc21	12.0	-2.4	2.6	-5.7	16.3	5.0
CC1(C)Cc2ccccc2C(Nn2cnnc2)=N1	6.1	1.2	2.9	-26.7	8.3	3.9
COc1ccc(C(=O)NC2CC(C)(C)Cc3c2cnn3-c2ccccc2)cc1OC (stereo unspecified)	5.0	-5.6	7.3	-9.3	4.8	1.4
CCCN1CCN(C(=O)c2cc3c(s2)-c2ccccc2OC3)CC1	4.4	61.4*	-2.3	1.5	-11.9	14.2
COc1cc(/C=N/n2c(=S)[nH]nc(C)c2=O)cc([N+](=O)[O-])c1O	28.9*	-18.7	-8.0	-6.7	7.8	2.3
